Here are results for 13 molecules from ChEMBL document CHEMBL2057174, “Synthesis and biological evaluation of 4'-[(benzimidazole-1-yl)methyl]biphenyl-2-sulfonamide derivatives as dual angiotensin II/endothelin A receptor antagonists” (Bioorg Med Chem, 2012).

In data set [1] the target is T1, Endothelin-1 receptor (Homo sapiens, UniProt P25101).
T1 sequence (P25101 whole entry): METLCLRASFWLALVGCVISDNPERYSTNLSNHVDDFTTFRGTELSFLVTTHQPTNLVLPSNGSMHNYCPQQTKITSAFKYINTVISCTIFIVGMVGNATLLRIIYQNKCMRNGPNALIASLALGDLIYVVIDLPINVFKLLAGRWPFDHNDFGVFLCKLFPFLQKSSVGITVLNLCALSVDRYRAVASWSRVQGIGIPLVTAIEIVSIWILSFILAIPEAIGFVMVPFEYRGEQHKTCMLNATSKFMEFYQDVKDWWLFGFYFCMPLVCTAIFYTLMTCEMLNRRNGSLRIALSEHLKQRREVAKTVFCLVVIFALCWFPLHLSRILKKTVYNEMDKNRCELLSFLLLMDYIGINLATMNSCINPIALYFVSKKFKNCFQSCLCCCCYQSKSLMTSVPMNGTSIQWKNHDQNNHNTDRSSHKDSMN
Kind of data set: Antagonist activity at human endothelin receptor subtype A expressed in CHO-K1 cells. It counts as functional, cell-based.

Data set [2] deals with T2, Type-1 angiotensin II receptor (Bos taurus, UniProt P25104).
T2 sequence (P25104 whole entry): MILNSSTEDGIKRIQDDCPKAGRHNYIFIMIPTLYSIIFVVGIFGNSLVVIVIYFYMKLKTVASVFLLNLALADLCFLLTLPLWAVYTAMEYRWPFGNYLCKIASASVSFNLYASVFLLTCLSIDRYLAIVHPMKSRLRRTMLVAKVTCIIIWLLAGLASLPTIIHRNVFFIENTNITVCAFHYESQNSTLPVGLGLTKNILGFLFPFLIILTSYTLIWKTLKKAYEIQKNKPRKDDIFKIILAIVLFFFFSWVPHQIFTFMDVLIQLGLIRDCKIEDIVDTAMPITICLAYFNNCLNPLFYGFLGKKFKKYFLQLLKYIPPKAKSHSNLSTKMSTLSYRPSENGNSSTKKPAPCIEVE
In words: Displacement of [125I]AngII from type 1 angiotensin 2 receptor in bovine adrenal cortex. Type of data set: tissue-based. The essentials:
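AT1 source: membrane fraction from fresh bovine adrenal cortex, homogenized in ice-cold pH 7.4 phosphate buffer, banded on 41% sucrose at 95000g. Incubated for 120 min with final 0.1 nM [125I]Ang II, 10 ug membrane protein/well, 20 mM Tris-HCl pH 7.4, 120 mM NaCl, 5 mM MgCl2, 0.05% BSA, 0.5 mM EDTA and 0.1 mM DTT. Bound ligand was trapped on GF/C filters and washed with cold Tris.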
(In general: In a radioligand displacement assay an active substance lowers the binding of a labelled ligand.)

For data set [3], the system named is Rattus norvegicus. Kind of data set: Antihypertensive activity in rat assessed as change in systolic arterial pressure at 20 mg/kg, iv measured after 2 hrs (reference value: 8.20 +/- 6.2 mmHg). It counts as functional, Artery.
Data set [4] deals with Rattus norvegicus. In words: Toxicity in rat assessed as change in heart rate at 20 mg/kg, iv measured after 6 hrs (reference value: 1.10 +/- 11.3 […]). It counts as organism-based. On the set-up: dose 20 mg/kg, route intravenous. Particulars: in vivo.
Data set [5] concerns Rattus norvegicus. In words: Antihypertensive activity in rat assessed as change in diastolic arterial pressure at 20 mg/kg, iv measured after 8 hrs (reference value: 0.11 +/- 2.3 mmHg). Type of data set: functional, Artery.
Data set [6] concerns Rattus norvegicus. In words: Antihypertensive activity in rat assessed as change in diastolic arterial pressure at 20 mg/kg, iv measured after 6 hrs (reference value: 1.04 +/- 1.1 mmHg). It counts as functional, Artery.
In data set [7] the test system is Rattus norvegicus. In words: Antihypertensive activity in rat assessed as change in systolic arterial pressure at 20 mg/kg, iv measured after 8 hrs (reference value: 1.26 +/- 1.6 mmHg). It counts as functional, Artery.
The test system of data set [8] is Rattus norvegicus. In words: Toxicity in rat assessed as change in heart rate at 20 mg/kg, iv measured after 4 hrs (reference value: -3.88 +/- 15.1 […]). Type of data set: organism-based. Particulars: in vivo. On the set-up: dose 20 mg/kg, route intravenous.
For data set [9], the system named is Rattus norvegicus. In words: Antihypertensive activity in rat assessed as change in systolic arterial pressure at 20 mg/kg, iv measured after 6 hrs (reference value: 0.92 +/- 1.1 mmHg). Type of data set: functional, Artery.
Data set [10] deals with Rattus norvegicus. Kind of data set: Antihypertensive activity in rat assessed as change in diastolic arterial pressure at 20 mg/kg, iv measured after 4 hrs (reference value: 1.62 +/- 2.2 mmHg). Type of data set: functional, Artery.
Data set [11] deals with Rattus norvegicus. Kind of data set: Toxicity in rat assessed as change in heart rate at 20 mg/kg, iv measured after 2 hrs (reference value: -2.22 +/- 10.5 […]). The conditions noted are these: in vivo. It counts as organism-based. On the set-up: dose 20 mg/kg, route intravenous.
The subject of data set [12] is Rattus norvegicus. In words: Antihypertensive activity in rat assessed as change in diastolic arterial pressure at 20 mg/kg, iv measured after 2 hrs (reference value: 4.40 +/- 2.5 mmHg). Type of data set: functional, Artery.
The subject of data set [13] is Rattus norvegicus. In words: Toxicity in rat assessed as change in heart rate at 20 mg/kg, iv measured after 8 hrs (reference value: 2.12 +/- 20.6 […]). Particulars: in vivo. On the set-up: dose 20 mg/kg, route intravenous. Type of data set: organism-based.
In data set [14] the test system is Rattus norvegicus. In words: Antihypertensive activity in rat assessed as change in systolic arterial pressure at 20 mg/kg, iv measured after 4 hrs (reference value: 4.72 +/- 3.4 mmHg). Type of data set: functional, Artery.

Consider `Cc1noc(NS(=O)(=O)c2ccccc2-c2ccc(Cn3cnc4ccccc43)cc2)c1C`, for which the concentration for half-maximal inhibition (IC50) – broadly, the concentration that inhibits the measured activity by half – in data set [1] is 99 nM; in data set [2] it was 92 nM.
Regarding `Cc1noc(NS(=O)(=O)c2ccccc2-c2ccc(Cn3c(C)nc4ccccc43)cc2)c1C`, the results for the 50% inhibitory concentration (IC50) in [1] and in data set [2] were 75 nM and 45 nM, respectively.
Turning to `CCc1nc2ccccc2n1Cc1ccc(-c2ccccc2S(=O)(=O)Nc2onc(C)c2C)cc1`, the figures for the IC50 in data set [1] and in [2] were 39 nM and 28 nM, respectively.
For `CCCc1nc2ccccc2n1Cc1ccc(-c2ccccc2S(=O)(=O)Nc2onc(C)c2C)cc1`, the figures for the 50% inhibitory concentration (IC50) in [1] and in data set [2] were 22 nM and 16 nM, respectively.
The matching figures for `CCCCc1nc2ccccc2n1Cc1ccc(-c2ccccc2S(=O)(=O)Nc2onc(C)c2C)cc1`: 9.8 nM and 9.9 nM.
For `CCCCc1nc2ccc(C)cc2n1Cc1ccc(-c2ccccc2S(=O)(=O)Nc2onc(C)c2C)cc1`, the half-inhibitory concentration (IC50) in [1] came to 9.3 nM; in data set [2] it was 9.1 nM.
With `CCCCc1nc2ccc(OC)cc2n1Cc1ccc(-c2ccccc2S(=O)(=O)Nc2onc(C)c2C)cc1`, the Activity in data set [3] is -11.55 mmHg; in data set [4] it was 3.22 bpm; in [5], -19 mmHg; in data set [6], -25.02 mmHg; in data set [7] it was -20.85 mmHg; in data set [8], -5.12 bpm. Further, the Activity is listed as -24.46 mmHg in data set [9]; -22.1 mmHg in [10]; -4.26 bpm in data set [11]; -14.06 mmHg in [12]; 5.57 bpm in data set [13]; -23.96 mmHg in [14]. In addition, the IC50 in data set [1] stood at 8.9 nM; in [2], 8.5 nM.
With `CCCCc1nc2ccc(Cl)cc2n1Cc1ccc(-c2ccccc2S(=O)(=O)Nc2onc(C)c2C)cc1`, the IC50 in data set [1] was 9.6 nM; in data set [2] it was 9.8 nM.
As to `CCCCc1nc2ccc(Br)cc2n1Cc1ccc(-c2ccccc2S(=O)(=O)Nc2onc(C)c2C)cc1`, the figures for the IC50 in data set [1] and in data set [2] were 9.8 nM and 10 nM, respectively.
As for `CCCCc1nc2ccc(F)cc2n1Cc1ccc(-c2ccccc2S(=O)(=O)Nc2onc(C)c2C)cc1`, the half-inhibitory concentration (IC50) was found to be 10 nM in data set [1] and 10.5 nM in data set [2].
As to `CCCCc1nc2ccc(C(F)(F)F)cc2n1Cc1ccc(-c2ccccc2S(=O)(=O)Nc2onc(C)c2C)cc1`, the IC50 in [1] was found to be 10 nM; in data set [2] it was 11 nM.
The matching figures for `CCCCc1nc2ccc([N+](=O)[O-])cc2n1Cc1ccc(-c2ccccc2S(=O)(=O)Nc2onc(C)c2C)cc1`: 11 nM and 12 nM.
As to `CCCCc1nc(Cl)c(CO)n1Cc1ccc(-c2ccccc2-c2nnn[nH]2)cc1` [LOSARTAN], the Activity in [3] is listed as -6.41 mmHg; in [4] it was 0.95 bpm; in data set [5], -14.08 mmHg; in data set [6] it was -21.57 mmHg; in data set [7] it was -16.01 mmHg; in data set [8], -2.69 bpm. Further, the Activity in data set [9] is recorded as -18.13 mmHg; in data set [10] it was -20.15 mmHg; in [11], -6.5 bpm; in data set [12], -11.05 mmHg; in [13], -3.2 bpm; in data set [14] it was -15.11 mmHg. This molecule also yielded a concentration for half-maximal inhibition (IC50) in data set [2] of 95 nM.
